Calls of active or inactive are those of the source. The calls are words filed in the database; no cut-off is given here.
Experiments:
Mus musculus [1] = experiment: Antiinflammatory activity against carrageenan-induced paw edema in Swiss albino mouse assessed as swelling thickness at 100 mg/kg, po after 90 mins; assay type: functional
How it was run: (§1)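 Oral dosing in 0.5% CMC; vehicle to controls. Then carrageenan (0.5 mg/25 ll, freshly suspended in 154 mM saline) injected into the right hind paw subplantar tissue; saline into the left paw. Right-left footpad thickness difference measured by dial gauge calliper every 90 min over 6 h. Inhibition % is relative to vehicle control. n = 6; mean ± SEM.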

Mus musculus [2] = experiment: Inhibition of carrageenan-induced paw edema in Swiss albino mouse at 100 mg/kg, po after 90 mins relative to control; assay type: functional; conditions: 1.5 h; how it was run: as §1
Mus musculus [3] = experiment: Antiinflammatory activity against carrageenan-induced paw edema in Swiss albino mouse assessed as swelling thickness at 50 mg/kg, po after 180 mins; assay type: functional; how it was run: as §1
Mus musculus [4] = experiment: Inhibition of p-benzoquinone-induced writhing in Swiss albino mouse at 200 mg/kg, po relative to control; assay type: functional
How it was run: (§2)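 Mice, n = 6 per group, dosed orally with a suspension in 0.5% sodium CMC. 60 min later, 0.1 ml/10 g of 2.5% […] p-benzoquinone in distilled water given ip. Abdominal writhes counted per animal for 15 min, starting 5 min after injection. Expressed as % change in mean writhing count versus vehicle controls.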

Mus musculus [5] = experiment: Inhibition of carrageenan-induced paw edema in Swiss albino mouse at 50 mg/kg, po after 270 mins relative to control; assay type: functional; conditions: 4.5 h
How it was run: (§3)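 Mice, n = 6 per group. Test agent given orally as a suspension in 0.5% sodium CMC in distilled water; controls received vehicle only. Afterwards, 0.5 mg/25 ll carrageenan in saline (154 mM NaCl) injected subplantar into the right hind paw, saline into the left. Right-minus-left footpad thickness measured by dial gauge caliper every 90 min for 6 h. Inhibition is relative to vehicle-control group means.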

Mus musculus [6] = experiment: Inhibition of p-benzoquinone-induced writhing in Swiss albino mouse at 25 mg/kg, po relative to control; assay type: functional; how it was run: as §2
Mus musculus [7] = experiment: Antiinflammatory activity against carrageenan-induced paw edema in Swiss albino mouse assessed as swelling thickness at 200 mg/kg, po after 90 mins; assay type: functional; how it was run: as §1
Mus musculus [8] = experiment: Antiinflammatory activity against carrageenan-induced paw edema in Swiss albino mouse assessed as swelling thickness at 200 mg/kg, po after 180 mins; assay type: functional; how it was run: as §1
Mus musculus [9] = experiment: Antiinflammatory activity against carrageenan-induced paw edema in Swiss albino mouse assessed as swelling thickness at 25 mg/kg, po after 180 mins; assay type: functional; how it was run: as §1
Mus musculus [10] = experiment: Analgesic activity against p-benzoquinone-induced abdominal constriction in Swiss albino mouse assessed as number of writhings at 100 mg/kg, po; assay type: functional, Abdomen
How it was run: (§4)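 Test samples given orally in 0.5% CMC; vehicle to controls. 60 min later, 2.5% (v/v) p-benzoquinone in distilled water, 0.1 ml/10 g, given i.p. Mice housed singly; writhes counted for 15 min starting 5 min after injection. Activity is % change from vehicle controls. n = 6; mean ± SEM.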

Mus musculus [11] = experiment: Acute toxicity in Swiss albino mouse assessed as lethal effect at 100 mg/kg/day, po after 72 hrs; assay type: organism-based; design: route oral; conditions: in vivo
How it was run: (§5)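 Oral single dose suspended in 0.5% carboxymethylcellulose, given after a 24 h fast; food and water returned 1 h after dosing. Vehicle-only controls. Mice observed at 1 h, then once daily for 72 h, for toxic signs and mortality.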

Mus musculus [12] = experiment: Analgesic activity against p-benzoquinone-induced abdominal constriction in Swiss albino mouse assessed as number of writhings at 50 mg/kg, po; assay type: functional, Abdomen; how it was run: as §4
Mus musculus [13] = experiment: Acute toxicity in Swiss albino mouse assessed as lethal effect at 50 mg/kg/day, po after 72 hrs; assay type: organism-based; design: route oral; conditions: in vivo; how it was run: as §5
Mus musculus [14] = experiment: Antiinflammatory activity against carrageenan-induced paw edema in Swiss albino mouse assessed as swelling thickness at 50 mg/kg, po after 90 mins; assay type: functional; how it was run: as §1
Mus musculus [15] = experiment: Antiinflammatory activity against carrageenan-induced paw edema in Swiss albino mouse assessed as swelling thickness at 25 mg/kg, po after 270 mins; assay type: functional; how it was run: as §1
Mus musculus [16] = experiment: Inhibition of carrageenan-induced paw edema in Swiss albino mouse at 50 mg/kg, po after 90 mins relative to control; assay type: functional; conditions: 1.5 h; how it was run: as §3
Mus musculus [17] = experiment: Antiinflammatory activity against carrageenan-induced paw edema in Swiss albino mouse assessed as swelling thickness at 200 mg/kg, po after 360 mins; assay type: functional; how it was run: as §1
Mus musculus [18] = experiment: Antiinflammatory activity against carrageenan-induced paw edema in Swiss albino mouse assessed as swelling thickness at 50 mg/kg, po after 270 mins; assay type: functional; how it was run: as §1
Mus musculus [19] = experiment: Antiinflammatory activity against carrageenan-induced paw edema in Swiss albino mouse assessed as swelling thickness at 25 mg/kg, po after 90 mins; assay type: functional; how it was run: as §1
Mus musculus [20] = experiment: Analgesic activity against p-benzoquinone-induced abdominal constriction in Swiss albino mouse assessed as number of writhings at 25 mg/kg, po; assay type: functional, Abdomen; how it was run: as §4
Mus musculus [21] = experiment: Inhibition of carrageenan-induced paw edema in Swiss albino mouse at 50 mg/kg, po after 360 mins relative to control; assay type: functional; conditions: 6 h; how it was run: as §3
Mus musculus [22] = experiment: Antiinflammatory activity against carrageenan-induced paw edema in Swiss albino mouse assessed as swelling thickness at 50 mg/kg, po after 360 mins; assay type: functional; how it was run: as §1
Mus musculus [23] = experiment: Antiinflammatory activity against carrageenan-induced paw edema in Swiss albino mouse assessed as swelling thickness at 100 mg/kg, po after 180 mins; assay type: functional; how it was run: as §1
Mus musculus [24] = experiment: Inhibition of carrageenan-induced paw edema in Swiss albino mouse at 100 mg/kg, po after 270 mins relative to control; assay type: functional; conditions: 4.5 h; how it was run: as §1
Mus musculus [25] = experiment: Inhibition of carrageenan-induced paw edema in Swiss albino mouse at 25 mg/kg, po after 90 mins relative to control; assay type: functional; conditions: 1.5 h; how it was run: as §1
Mus musculus [26] = experiment: Antiinflammatory activity against carrageenan-induced paw edema in Swiss albino mouse assessed as swelling thickness at 200 mg/kg, po after 270 mins; assay type: functional; how it was run: as §1
Mus musculus [27] = experiment: Acute toxicity in Swiss albino mouse assessed as lethal effect at 200 mg/kg/day, po after 72 hrs; assay type: organism-based; design: route oral; conditions: in vivo; how it was run: as §5
Mus musculus [28] = experiment: Gastric-ulcerogenic effect in Swiss albino mouse assessed as lesions at 100 mg/kg, po; assay type: functional, organism-based; design: dose 100 mg/kg
How it was run: (§6)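 Mice killed under deep ether anesthesia 3 h after the writhing test; the oral dose in 0.5% CMC was the one used in that test. Stomachs removed, opened along the great curvature and examined under a dissecting microscope for lesions or bleeding. Reported as ratio of ulceration; n = 6.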

Mus musculus [29] = experiment: Inhibition of carrageenan-induced paw edema in Swiss albino mouse at 25 mg/kg, po after 270 mins relative to control; assay type: functional; conditions: 4.5 h; how it was run: as §1
Mus musculus [30] = experiment: Inhibition of carrageenan-induced paw edema in Swiss albino mouse at 100 mg/kg, po after 360 mins relative to control; assay type: functional; conditions: 6 h; how it was run: as §1
Mus musculus [31] = experiment: Antiinflammatory activity against carrageenan-induced paw edema in Swiss albino mouse assessed as swelling thickness at 25 mg/kg, po after 360 mins; assay type: functional; how it was run: as §1
Mus musculus [32] = experiment: Inhibition of carrageenan-induced paw edema in Swiss albino mouse at 25 mg/kg, po after 180 mins relative to control; assay type: functional; conditions: 3 h; how it was run: as §1
Mus musculus [33] = experiment: Gastric-ulcerogenic effect in Swiss albino mouse assessed as lesions at 25 mg/kg, po; assay type: functional, organism-based; design: dose 25 mg/kg; how it was run: as §6
Mus musculus [34] = experiment: Inhibition of p-benzoquinone-induced writhing in Swiss albino mouse at 100 mg/kg, po relative to control; assay type: functional; how it was run: as §2
Mus musculus [35] = experiment: Inhibition of carrageenan-induced paw edema in Swiss albino mouse at 100 mg/kg, po after 180 mins relative to control; assay type: functional; conditions: 3 h; how it was run: as §1
Mus musculus [36] = experiment: Analgesic activity against p-benzoquinone-induced abdominal constriction in Swiss albino mouse assessed as number of writhings at 200 mg/kg, po; assay type: functional, Abdomen; how it was run: as §4
Mus musculus [37] = experiment: Inhibition of carrageenan-induced paw edema in Swiss albino mouse at 25 mg/kg, po after 360 mins relative to control; assay type: functional; conditions: 6 h; how it was run: as §1
Mus musculus [38] = experiment: Antiinflammatory activity against carrageenan-induced paw edema in Swiss albino mouse assessed as swelling thickness at 100 mg/kg, po after 270 mins; assay type: functional; how it was run: as §1
Mus musculus [39] = experiment: Inhibition of carrageenan-induced paw edema in Swiss albino mouse at 50 mg/kg, po after 180 mins relative to control; assay type: functional; conditions: 3 h; how it was run: as §1
Mus musculus [40] = experiment: Acute toxicity in Swiss albino mouse assessed as lethal effect at 25 mg/kg/day, po after 72 hrs; assay type: organism-based; design: route oral; conditions: in vivo; how it was run: as §5
Mus musculus [41] = experiment: Antiinflammatory activity against carrageenan-induced paw edema in Swiss albino mouse assessed as swelling thickness at 100 mg/kg, po after 360 mins; assay type: functional; how it was run: as §1
Mus musculus [42] = experiment: Inhibition of p-benzoquinone-induced writhing in Swiss albino mouse at 50 mg/kg, po relative to control; assay type: functional; how it was run: as §2
Mus musculus [43] = experiment: Gastric-ulcerogenic effect in Swiss albino mouse assessed as lesions at 50 mg/kg, po; assay type: functional, organism-based; design: dose 50 mg/kg; how it was run: as §6

CCSc1nc(-c2ccccc2Cl)n[nH]1
Activity (Mus musculus [1]): 33.2 10^-2mm
inhibition in vivo at 100 mg/kg (Mus musculus [2]): 25.9%
Activity (Mus musculus [3]): 42.8 10^-2mm
inhibition in vivo at 200 mg/kg (Mus musculus [4]): 19.6%
inhibition in vivo at 50 mg/kg (Mus musculus [5]): 27.8%
inhibition in vivo at 25 mg/kg (Mus musculus [6]): 5.6%
Activity (Mus musculus [7]): 55.8 10^-2mm
Activity (Mus musculus [8]): 61.2 10^-2mm
Activity (Mus musculus [9]): 54.8 10^-2mm
Activity (Mus musculus [10]): 35.2
Activity (Mus musculus [11]): Non-toxic
Activity (Mus musculus [12]): 37.8
Activity (Mus musculus [13]): Non-toxic
Activity (Mus musculus [14]): 45.2 10^-2mm
Activity (Mus musculus [15]): 60.5 10^-2mm
inhibition in vivo at 50 mg/kg (Mus musculus [16]): 15%
Activity (Mus musculus [17]): 75.9 10^-2mm
Activity (Mus musculus [18]): 46.8 10^-2mm
Activity (Mus musculus [19]): 49.3 10^-2mm
Activity (Mus musculus [20]): 48.5
inhibition in vivo at 50 mg/kg (Mus musculus [21]): 29.6%
Activity (Mus musculus [22]): 50.7 10^-2mm
Activity (Mus musculus [23]): 37.8 10^-2mm
inhibition in vivo at 100 mg/kg (Mus musculus [24]): 28.2%
inhibition in vivo at 25 mg/kg (Mus musculus [25]): 7.3%
Activity (Mus musculus [26]): 67.9 10^-2mm
Activity (Mus musculus [27]): Non-toxic
Activity (Mus musculus [28]): Active
inhibition in vivo at 25 mg/kg (Mus musculus [29]): 6.6%
inhibition in vivo at 100 mg/kg (Mus musculus [30]): 30.9%
Activity (Mus musculus [31]): 68.9 10^-2mm
inhibition in vivo at 25 mg/kg (Mus musculus [32]): 7.7%
Activity (Mus musculus [33]): Active
inhibition in vivo at 100 mg/kg (Mus musculus [34]): 25.6%
inhibition in vivo at 100 mg/kg (Mus musculus [35]): 26.6%
Activity (Mus musculus [36]): 41.3
inhibition in vivo at 25 mg/kg (Mus musculus [37]): 4.3%
Activity (Mus musculus [38]): 42.2 10^-2mm
inhibition in vivo at 50 mg/kg (Mus musculus [39]): 27.9%
Activity (Mus musculus [40]): Non-toxic
Activity (Mus musculus [41]): 47.5 10^-2mm
inhibition in vivo at 50 mg/kg (Mus musculus [42]): 26.4%
Activity (Mus musculus [43]): Active

— ChEMBL document CHEMBL1142894, “Preparation of 5-aryl-3-alkylthio-l,2,4-triazoles and corresponding sulfones with antiinflammatory-analgesic activity” (Bioorg Med Chem, 2007)
